In the M2OR odorant receptor database:
Substitutions are numbered along the chain they refer to.

Tests used:
Conditions in all cases: stereoisomer not certain
OR8D2 (Homo sapiens) = molecular target: T1, OR8D2 (Homo sapiens) (UniProt Q9GZM6)
T1 sequence (whole entry): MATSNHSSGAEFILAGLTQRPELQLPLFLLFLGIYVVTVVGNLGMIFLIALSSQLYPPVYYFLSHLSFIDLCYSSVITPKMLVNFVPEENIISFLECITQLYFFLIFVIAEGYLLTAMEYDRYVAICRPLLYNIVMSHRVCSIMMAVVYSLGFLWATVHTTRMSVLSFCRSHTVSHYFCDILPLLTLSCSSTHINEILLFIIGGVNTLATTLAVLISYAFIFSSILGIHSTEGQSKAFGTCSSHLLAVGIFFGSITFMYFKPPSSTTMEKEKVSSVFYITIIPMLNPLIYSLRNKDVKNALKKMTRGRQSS
Summary of the method: (§1)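 Each entry records the cell line, G-protein, co-transfected protein and tags used. Methods varied with the source, often transient luciferase assays in mammalian cell lines. A receptor–molecule pair is called responsive (active) if the original authors judged its signal statistically different from baseline and non-responsive (inactive) otherwise.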

OR8D4 (Homo sapiens) = molecular target: T2, OR8D4 (Homo sapiens) (UniProt Q8NGM9)
T2 sequence (whole entry): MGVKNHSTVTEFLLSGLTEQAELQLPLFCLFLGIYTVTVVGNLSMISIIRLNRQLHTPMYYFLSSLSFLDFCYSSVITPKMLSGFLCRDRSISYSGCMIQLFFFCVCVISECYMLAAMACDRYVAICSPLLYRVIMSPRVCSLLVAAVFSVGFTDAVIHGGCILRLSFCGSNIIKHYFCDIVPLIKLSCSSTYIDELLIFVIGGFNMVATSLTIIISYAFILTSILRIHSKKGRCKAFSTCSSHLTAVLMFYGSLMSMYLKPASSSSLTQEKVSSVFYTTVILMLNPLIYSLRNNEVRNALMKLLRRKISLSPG
Summary of the method: as §1

OR8D4 C120Y R133K = tested on: T3, OR8D4 C120Y R133K
T3 sequence (whole entry): T2 sequence (whole entry) with C120Y, R133K
Summary of the method: as §1

OR8G1 (Homo sapiens) = molecular target: T4, OR8G1 (Homo sapiens) (UniProt Q15617)
T4 sequence (whole entry): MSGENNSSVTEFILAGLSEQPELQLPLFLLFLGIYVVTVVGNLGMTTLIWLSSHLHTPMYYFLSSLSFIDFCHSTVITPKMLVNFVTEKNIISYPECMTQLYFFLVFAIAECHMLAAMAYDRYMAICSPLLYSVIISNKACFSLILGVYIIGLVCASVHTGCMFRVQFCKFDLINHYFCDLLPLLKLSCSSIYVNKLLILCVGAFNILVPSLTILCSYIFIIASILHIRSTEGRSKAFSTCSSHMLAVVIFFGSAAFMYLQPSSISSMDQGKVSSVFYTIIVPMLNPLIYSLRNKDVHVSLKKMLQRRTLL
Summary of the method: as §1

OR8G5 (Homo sapiens) = molecular target: T5, OR8G5 (Homo sapiens) (UniProt Q8NG78)
T5 sequence (whole entry): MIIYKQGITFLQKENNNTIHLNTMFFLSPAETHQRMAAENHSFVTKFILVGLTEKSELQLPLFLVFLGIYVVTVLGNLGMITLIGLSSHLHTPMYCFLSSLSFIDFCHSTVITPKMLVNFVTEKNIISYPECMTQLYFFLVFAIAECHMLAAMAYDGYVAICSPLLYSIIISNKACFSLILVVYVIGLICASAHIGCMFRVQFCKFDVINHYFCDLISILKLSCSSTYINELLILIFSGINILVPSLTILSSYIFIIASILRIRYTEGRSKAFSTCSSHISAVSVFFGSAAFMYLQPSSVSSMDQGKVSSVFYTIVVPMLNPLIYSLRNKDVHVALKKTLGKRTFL
Summary of the method: as §1

OR8H1 (Homo sapiens) = molecular target: T6, OR8H1 (Homo sapiens) (UniProt Q8NGG4)
T6 sequence (whole entry): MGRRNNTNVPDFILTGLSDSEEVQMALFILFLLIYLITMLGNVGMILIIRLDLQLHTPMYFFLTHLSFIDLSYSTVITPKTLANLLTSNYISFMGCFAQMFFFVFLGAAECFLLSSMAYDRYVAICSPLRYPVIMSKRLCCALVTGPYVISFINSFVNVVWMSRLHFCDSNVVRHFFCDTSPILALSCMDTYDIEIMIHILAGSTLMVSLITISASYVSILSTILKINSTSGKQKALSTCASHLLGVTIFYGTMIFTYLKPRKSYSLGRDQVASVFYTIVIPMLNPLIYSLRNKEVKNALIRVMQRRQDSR
Summary of the method: as §1

OR8H2 (Homo sapiens) = molecular target: T7, OR8H2 (Homo sapiens) (UniProt Q8N162)
T7 sequence (whole entry): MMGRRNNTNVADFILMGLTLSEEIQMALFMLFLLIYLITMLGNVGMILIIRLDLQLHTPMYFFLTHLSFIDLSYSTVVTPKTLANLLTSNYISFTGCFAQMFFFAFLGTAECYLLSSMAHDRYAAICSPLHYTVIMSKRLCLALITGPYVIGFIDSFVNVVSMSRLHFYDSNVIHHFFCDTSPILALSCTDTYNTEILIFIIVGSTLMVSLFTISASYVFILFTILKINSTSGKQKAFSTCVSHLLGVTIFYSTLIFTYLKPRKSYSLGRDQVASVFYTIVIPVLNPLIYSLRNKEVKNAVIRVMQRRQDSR
Summary of the method: as §1

OR8H2 H120Y Y169C V284M = tested on: T8, OR8H2 H120Y Y169C V284M
T8 sequence (whole entry): T7 sequence (whole entry) with H120Y, Y169C, V284M
Summary of the method: as §1

OR8H3 (Homo sapiens) = molecular target: T9, OR8H3 (Homo sapiens) (UniProt Q8N146)
T9 sequence (whole entry): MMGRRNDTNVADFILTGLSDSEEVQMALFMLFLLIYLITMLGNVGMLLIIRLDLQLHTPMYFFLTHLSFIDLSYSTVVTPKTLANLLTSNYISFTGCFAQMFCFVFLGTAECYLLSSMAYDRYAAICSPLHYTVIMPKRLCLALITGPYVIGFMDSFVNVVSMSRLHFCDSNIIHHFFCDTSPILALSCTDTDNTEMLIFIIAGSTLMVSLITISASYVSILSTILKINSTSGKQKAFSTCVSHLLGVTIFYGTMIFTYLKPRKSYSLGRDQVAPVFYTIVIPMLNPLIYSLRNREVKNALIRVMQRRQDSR
Summary of the method: as §1

OR8H3 = tested on: T10, OR8H3
T10 sequence (whole entry): T9 sequence (whole entry) with P137S
Summary of the method: as §1

OR8I2 (Homo sapiens) = molecular target: T11, OR8I2 (Homo sapiens) (UniProt Q8N0Y5)
T11 sequence (whole entry): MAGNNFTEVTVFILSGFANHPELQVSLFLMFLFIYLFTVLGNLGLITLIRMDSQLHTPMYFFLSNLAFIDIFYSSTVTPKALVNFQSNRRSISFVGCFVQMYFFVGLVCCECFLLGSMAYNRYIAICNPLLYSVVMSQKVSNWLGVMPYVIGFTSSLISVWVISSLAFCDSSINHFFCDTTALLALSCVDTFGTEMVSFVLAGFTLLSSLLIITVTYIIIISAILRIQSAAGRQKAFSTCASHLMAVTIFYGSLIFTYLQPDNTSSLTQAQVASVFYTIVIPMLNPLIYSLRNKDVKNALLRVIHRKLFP
Summary of the method: as §1

OR8J1 (Homo sapiens) = molecular target: T12, OR8J1 (Homo sapiens) (UniProt Q8NGP2)
T12 sequence (whole entry): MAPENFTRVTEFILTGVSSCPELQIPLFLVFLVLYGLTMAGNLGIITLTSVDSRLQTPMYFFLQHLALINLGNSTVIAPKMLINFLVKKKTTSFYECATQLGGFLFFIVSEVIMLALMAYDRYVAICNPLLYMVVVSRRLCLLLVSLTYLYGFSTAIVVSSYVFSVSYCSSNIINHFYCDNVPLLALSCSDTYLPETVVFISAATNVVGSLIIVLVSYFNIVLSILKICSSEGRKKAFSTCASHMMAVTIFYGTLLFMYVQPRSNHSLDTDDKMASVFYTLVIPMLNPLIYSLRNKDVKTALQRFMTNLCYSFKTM
Summary of the method: as §1

OR8J1 = tested on: T13, OR8J1
T13 sequence (whole entry): T12 sequence (whole entry) with Y120C
Summary of the method: as §1

OR8J3 (Homo sapiens) = molecular target: T14, OR8J3 (Homo sapiens) (UniProt Q8NGG0)
T14 sequence (whole entry): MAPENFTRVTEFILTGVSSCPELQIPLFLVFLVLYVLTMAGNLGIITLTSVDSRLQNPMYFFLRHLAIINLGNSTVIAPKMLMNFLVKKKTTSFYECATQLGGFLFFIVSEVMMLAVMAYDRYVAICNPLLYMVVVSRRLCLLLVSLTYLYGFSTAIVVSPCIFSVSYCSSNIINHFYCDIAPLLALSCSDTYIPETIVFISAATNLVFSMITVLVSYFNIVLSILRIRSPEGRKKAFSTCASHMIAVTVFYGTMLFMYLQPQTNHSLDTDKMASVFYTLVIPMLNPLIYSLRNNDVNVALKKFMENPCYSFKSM
Summary of the method: as §1

OR8J3 E4V = tested on: T15, OR8J3 E4V
T15 sequence (whole entry): T14 sequence (whole entry) with E4V
Summary of the method: as §1

OR8K1 (Homo sapiens) = molecular target: T16, OR8K1 (Homo sapiens) (UniProt Q8NGG5)
T16 sequence (whole entry): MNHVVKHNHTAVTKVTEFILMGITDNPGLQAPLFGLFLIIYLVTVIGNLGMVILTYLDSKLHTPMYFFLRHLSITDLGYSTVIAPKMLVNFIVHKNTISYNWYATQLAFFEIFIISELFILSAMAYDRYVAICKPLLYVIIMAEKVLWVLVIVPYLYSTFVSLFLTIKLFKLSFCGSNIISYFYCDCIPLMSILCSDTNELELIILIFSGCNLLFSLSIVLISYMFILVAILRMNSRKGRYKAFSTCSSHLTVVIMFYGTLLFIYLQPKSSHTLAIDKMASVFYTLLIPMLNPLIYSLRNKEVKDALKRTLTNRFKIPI
Summary of the method: as §1

OR8K3 (Homo sapiens) = molecular target: T17, OR8K3 (Homo sapiens) (UniProt Q8NH51)
T17 sequence (whole entry): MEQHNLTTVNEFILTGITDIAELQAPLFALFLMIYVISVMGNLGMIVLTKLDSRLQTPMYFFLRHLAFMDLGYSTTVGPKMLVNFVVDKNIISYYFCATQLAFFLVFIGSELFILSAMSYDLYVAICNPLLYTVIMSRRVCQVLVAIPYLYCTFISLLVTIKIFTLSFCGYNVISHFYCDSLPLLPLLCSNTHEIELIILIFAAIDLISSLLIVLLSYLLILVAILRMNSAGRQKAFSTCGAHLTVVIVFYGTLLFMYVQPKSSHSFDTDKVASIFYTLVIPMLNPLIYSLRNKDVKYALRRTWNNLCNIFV
Summary of the method: as §1

OR8K5 (Homo sapiens) = molecular target: T18, OR8K5 (Homo sapiens) (UniProt Q8NH50)
T18 sequence (whole entry): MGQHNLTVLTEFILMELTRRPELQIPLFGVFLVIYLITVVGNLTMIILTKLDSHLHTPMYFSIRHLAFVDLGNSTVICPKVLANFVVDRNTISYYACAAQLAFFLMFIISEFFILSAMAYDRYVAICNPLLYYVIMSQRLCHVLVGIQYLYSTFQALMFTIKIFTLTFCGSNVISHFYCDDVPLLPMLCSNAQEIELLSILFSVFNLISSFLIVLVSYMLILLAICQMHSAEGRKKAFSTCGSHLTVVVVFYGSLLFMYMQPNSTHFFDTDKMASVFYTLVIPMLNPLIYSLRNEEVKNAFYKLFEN
Summary of the method: as §1

OR8S1 (Homo sapiens) = molecular target: T19, OR8S1 (Homo sapiens) (UniProt Q8NH09)
T19 sequence (whole entry): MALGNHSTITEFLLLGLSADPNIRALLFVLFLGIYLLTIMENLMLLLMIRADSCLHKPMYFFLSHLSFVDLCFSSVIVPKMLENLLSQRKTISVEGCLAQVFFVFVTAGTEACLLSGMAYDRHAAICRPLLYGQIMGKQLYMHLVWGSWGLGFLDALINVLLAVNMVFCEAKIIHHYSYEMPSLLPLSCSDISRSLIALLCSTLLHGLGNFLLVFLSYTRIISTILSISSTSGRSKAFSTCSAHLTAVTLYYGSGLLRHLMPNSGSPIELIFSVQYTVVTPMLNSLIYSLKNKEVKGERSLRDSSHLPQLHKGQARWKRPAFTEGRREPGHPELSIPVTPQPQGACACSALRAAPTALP
Summary of the method: as §1

OR8J2 (Homo sapiens) = OR8J2 (Homo sapiens) (UniProt Q8NGG1)
Chain of OR8J2 (Homo sapiens) (Q8NGG1 whole entry): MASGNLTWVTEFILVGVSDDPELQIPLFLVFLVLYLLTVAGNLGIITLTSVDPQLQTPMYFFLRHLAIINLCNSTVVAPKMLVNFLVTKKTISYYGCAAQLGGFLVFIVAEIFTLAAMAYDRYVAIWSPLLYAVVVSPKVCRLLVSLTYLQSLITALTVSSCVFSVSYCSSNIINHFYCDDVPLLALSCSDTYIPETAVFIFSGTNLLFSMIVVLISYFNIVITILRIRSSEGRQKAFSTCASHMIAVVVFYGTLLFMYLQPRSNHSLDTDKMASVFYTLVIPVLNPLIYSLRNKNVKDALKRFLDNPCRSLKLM
Summary of the method: as §1

Measured: odorant receptor agonist call

CCCCCCC=CCCC=O
not listed: OR8J2 (Homo sapiens)
inactive: all other assays above

CC1CCCCCCCCCCCCC(=O)C1 (stereo not given)
not listed: OR8D4 C120Y R133K | OR8H2 H120Y Y169C V284M | OR8H3 | OR8J1 | OR8J3 E4V
inactive: all other assays above

CCCCCC(=O)C(C)C(C)=O (stereo not given)
not listed: OR8D4 C120Y R133K | OR8H2 H120Y Y169C V284M | OR8H3 | OR8J1 | OR8J3 E4V | OR8J2 (Homo sapiens)
inactive: all other assays above

CCC1OC(=O)C(O)=C1C (stereo not given)
not listed: OR8J2 (Homo sapiens)
inactive: all other assays above

CCCC(S)CCOC(C)=O (stereo not given)
not listed: OR8J2 (Homo sapiens)
inactive: all other assays above

CC1=C(O)C(=O)C(C)O1 (stereo not given)
not listed: OR8J2 (Homo sapiens)
inactive: all other assays above

CC(=O)c1c(C)c([N+](=O)[O-])c(C(C)(C)C)c([N+](=O)[O-])c1C
not listed: OR8D4 C120Y R133K | OR8H2 H120Y Y169C V284M | OR8H3 | OR8J1 | OR8J3 E4V
inactive: all other assays above
